Test results reported in PMC3306481 (Clinical Cancer Research, 2012).
Where two headings read alike, the source gives them in different places.

How the values were obtained:
[1] = for Maximum tolerated dose (MTD): 21-day cycles (DL 7)
γH2AX = γH2AX levels in circulating tumor cells; assay type: in vivo, human; details: day 2 of cycle 1; of nine patients with detectable CTCs; with cyclophosphamide
Method in brief: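 During cycle 1, patients took the oral test compound once daily (20–60 mg) with daily oral alkylator (50 or 100 mg). Circulating tumour cells were scored for γH2AX positivity by a validated immunofluorescence assay run to standard operating procedures and compared with each patient's baseline.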

PARP = details: 24 hours after a single 50 mg dose; phase 0 trial; cited from earlier work
[2] = high-dose veliparib, preclinical model; cited from earlier work
[3] = studies conducted with veliparib; cited from earlier work
[4] = tested on: poly(ADP-ribose) (PAR), a product of PARP; assay: PAR levels in tumor biopsies; assay type: in vivo, human; details: all five patients with paired pre- and post-dose biopsies, after 7 or 21 days of treatment; with cyclophosphamide
[5] = Veliparib plasma pharmacokinetics; assay type: in vivo, human
Method in brief: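 The oral test compound was dosed once daily at 20–60 mg with oral alkylator 50 or 100 mg daily. Plasma was sampled pre-dose and 0.5, 1, 1.5, 2, 3, 4, 6, 8 and 24 h post-dose on cycle 1 day 1 and on the last dosing day (7, 14 or 21). Blood was spun at 1,000 × g and plasma held at -70°C. Levels were read by LC-MS validated to FDA guidelines. Days were compared by two-tailed paired exact Wilcoxon test, with P < 0.05 taken as significant.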

[6] = tested on: refractory solid tumors and lymphoid malignancies; assay: Phase I trial: tumor response by RECIST 1.0; assay type: in vivo, human

Compound	Maximum tolerated dose (MTD) ([1]; cyclophosphamide daily with veliparib 60 mg daily)	Patients with an increased percentage of γH2AX-positive CTCs (γH2AX)	Inhibition of PARP activity in tumor biopsies (PARP)	Tolerability of the study regimen ([1]; in vivo)	Maximum tolerated dose (MTD) ([1]; veliparib daily with cyclophosphamide 50 mg daily)	Seizures [2]	Cardiac toxicity related to study drug [3]	Decrease in PAR levels in tumor biopsies [4]	Changes in PK parameters between baseline and day 7, 14, or 21 ([5]; co-administered metronomic cyclophosphamide)	half-life ([5]; human, plasma, oral)	PK behavior of veliparib at DL 5 compared with other DLs ([5]; three patients on DL 5 (100 mg cyclophosphamide))	Total No. of cycles ([6]; partial response, patient 15, breast cancer, dose level 5, with cyclophosphamide)	Patients with prolonged stable disease among patients with known BRCA mutations ([6]; thirteen patients with known BRCA mutations, with cyclophosphamide)	Patients with partial response ([6]; veliparib with metronomic cyclophosphamide, 35 patients enrolled, RECIST 1.0)
O=P1(N(CCCl)CCCl)NCCCO1 (centres unmarked) [cyclophosphamide]	50 mg	–	–	–	–	–	–	–	–	–	–	–	–	–
C[C@]1(c2nc3c(C(N)=O)cccc3[nH]2)CCCN1 [veliparib, Veliparib]	–	Seven	greater than 48%	well tolerated	60 mg	caused seizures	no indication of cardiac toxicity	greater than 80%	No statistically significant changes	300 ± 90 min	not different	4 cycles	three	Seven
